Several values for one entry are separate records, joined by “and”; a condition that tells them apart may be missing. Identical values can stand only once.
System: Fibroblast
Test: Multiplex assay against human fibroblast
Format: toxicity, cell-based
Outline: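 Imaging took place on a CQ1 microscope at 37°C and 5% CO2 once compound had been added to live cells stained at seeding with Hoechst33342, BioTracker Green Microtubule Cytoskeleton Dye, MitoTracker Red and Annexin V Alexa Fluor 680. CellPathfinder machine-learning gating classed cells as Hoechst high-intensity objects or normal cells, classed normal cells as having healthy, pyknosed or fragmented nuclei, and classed pyknosed cells as mitotic or apoptotic. Tubulin, mitochondrial-mass and membrane-permeability phenotypes are per cents of the healthy-nucleus cells.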

[1] = 12 h, 1 µM, compound concentration 1 uM
[2] = 12 h, 10 µM, compound concentration 10 uM
[3] = 24 h, 1 µM, compound concentration 1 uM
[4] = 24 h, 10 µM, compound concentration 10 uM
[5] = 48 h, 1 µM, compound concentration 1 uM
[6] = 48 h, 10 µM, compound concentration 10 uM

CCn1c(-c2nc3cc(C(=O)N4CCCC(N)C4)ccc3n2C)cc2ccccc21.Cl (stereo not drawn)
Population Fragmented Nuclei (%) [1]: 17% [middle of 4 runs] | Population Healthy Nuclei (%) [1]: 67% and 54% and 55.75% and 78.2% | Population Hoechst High Intensity Objects (%) [1]: 3% and 5% and 0% | Population Membrane Permeable-Phenotype (%) [1]: 0% and 2% and 1.03% and 4.85% | Population Mitotic Cells (%) [1]: 77.42% [middle of 4 runs] | Population Normal (%) [1]: 96% and 94% and 100% | Population Pyknosed Nuclei (%) [1]: 15% and 23% and 28.16% and 14.69% | Population Tubulin-Different-Phenotype (%) [1]: 27% and 41% and 21.65% and 21.21% | Total Cell Count [1]: 128 and 167 and 174 and 211 | Population Healthy Nuclei (%) [2]: 63% and 37% and 62.74% and 73.72% | Population Hoechst High Intensity Objects (%) [2]: 1% and 3% and 0% | Population Membrane Permeable-Phenotype (%) [2]: 0% and 10.3% and 7.87% | Population Mitochondria Different-Phenotype (%) [2]: 18% and 19% and 29.7% and 27.78% | Population Mitotic Cells (%) [2]: 58% and 61% and 89.16% and 71.43% | Population Normal (%) [2]: 98% and 96% and 100% | Population Pyknosed Nuclei (%) [2]: 29% [middle of 4 runs] | Population Tubulin-Different-Phenotype (%) [2]: 69% and 80% and 72.73% and 81.48% | Total Cell Count [2]: 221 and 186 and 263 and 293 | Population Fragmented Nuclei (%) [3]: 22% [middle of 4 runs] | Population Healthy Nuclei (%) [3]: 68% and 54% and 66.49% and 74.56% | Population Hoechst High Intensity Objects (%) [3]: 0% and 9% | Population Membrane Permeable-Phenotype (%) [3]: 0% and 3% and 2.33% and 7.06% | Population Mitotic Cells (%) [3]: 70.59% [middle of 4 runs] | Population Normal (%) [3]: 99% and 90% and 100% | Population Pyknosed Nuclei (%) [3]: 17% [middle of 4 runs] | Population Tubulin-Different-Phenotype (%) [3]: 30% [middle of 4 runs] | Total Cell Count [3]: 127 and 184 and 194 and 228 | Population Healthy Nuclei (%) [4]: 66% and 46% and 70.93% and 75.81% | Population Hoechst High Intensity Objects (%) [4]: 3% and 4% and 0% | Population Membrane Permeable-Phenotype (%) [4]: 0% and 2% and 4.95% and 6.19% | Population Mitochondria Different-Phenotype (%) [4]: 40.95% [middle of 4 runs] | Population Mitotic Cells (%) [4]: 45.1% [middle of 4 runs] | Population Normal (%) [4]: 96% and 95% and 100% | Population Pyknosed Nuclei (%) [4]: 23% [middle of 4 runs] | Population Tubulin-Different-Phenotype (%) [4]: 76% and 82% and 83.33% and 85.24% | Total Cell Count [4]: 231 and 189 and 313 and 277 | Population Healthy Nuclei (%) [5]: 67% and 51% and 79.63% and 83.64% | Population Hoechst High Intensity Objects (%) [5]: 2% and 5% and 0% | Population Membrane Permeable-Phenotype (%) [5]: 1% and 2% and 1.16% and 4.47% | Population Normal (%) [5]: 97% and 94% and 100% | Population Pyknosed Nuclei (%) [5]: 8% and 15% and 6.02% and 7.01% | Total Cell Count [5]: 137 and 193 and 216 and 214 | Population Apoptotic (%) [6]: 76.92% [middle of 4 runs] | Population Healthy Nuclei (%) [6]: 72% and 57% and 86.19% and 89.14% | Population Hoechst High Intensity Objects (%) [6]: 3% and 0% | Population Membrane Permeable-Phenotype (%) [6]: 0% and 3.83% and 7.75% | Population Mitochondria Different-Phenotype (%) [6]: 22% and 16% and 24.74% and 18.08% | Population Normal (%) [6]: 96% and 100% | Population Pyknosed Nuclei (%) [6]: 8% and 3.3% and 4.28% | Population Tubulin-Different-Phenotype (%) [6]: 85% and 61.67% and 81.55% | Total Cell Count [6]: 232 and 231 and 333 and 304

S=c1[nH]nc(-c2cccs2)n1-c1ccccc1
Population Apoptotic (%) [1]: 10.45% and 27.27% | Population Fragmented Nuclei (%) [1]: 8.13% and 2.86% | Population Healthy Nuclei (%) [1]: 59.81% and 84.57% | Population Hoechst High Intensity Objects (%) [1]: 0% | Population Membrane Permeable-Phenotype (%) [1]: 2.4% and 4.05% | Population Mitochondria Different-Phenotype (%) [1]: 10.4% and 6.76% | Population Mitotic Cells (%) [1]: 89.55% and 72.73% | Population Normal (%) [1]: 100% | Population Pyknosed Nuclei (%) [1]: 32.06% and 12.57% | Population Tubulin-Different-Phenotype (%) [1]: 13.6% and 28.38% | Total Cell Count [1]: 209 and 175 | Population Apoptotic (%) [2]: 17.07% and 26.67% | Population Healthy Nuclei (%) [2]: 62.62% and 78.84% | Population Hoechst High Intensity Objects (%) [2]: 0% | Population Membrane Permeable-Phenotype (%) [2]: 5.97% and 4.03% | Population Mitochondria Different-Phenotype (%) [2]: 8.21% and 11.41% | Population Mitotic Cells (%) [2]: 82.93% and 73.33% | Population Normal (%) [2]: 100% | Population Pyknosed Nuclei (%) [2]: 19.16% and 15.87% | Population Tubulin-Different-Phenotype (%) [2]: 14.18% and 20.13% | Total Cell Count [2]: 214 and 189 | Population Fragmented Nuclei (%) [3]: 7.76% and 4% | Population Healthy Nuclei (%) [3]: 78.88% and 84% | Population Hoechst High Intensity Objects (%) [3]: 0% | Population Membrane Permeable-Phenotype (%) [3]: 3.28% and 2.04% | Population Mitochondria Different-Phenotype (%) [3]: 4.92% and 4.76% | Population Mitotic Cells (%) [3]: 93.55% and 76.19% | Population Normal (%) [3]: 100% | Population Pyknosed Nuclei (%) [3]: 13.36% and 12% | Population Tubulin-Different-Phenotype (%) [3]: 8.2% and 19.05% | Total Cell Count [3]: 232 and 175 | Population Apoptotic (%) [4]: 16.22% and 35.71% | Population Fragmented Nuclei (%) [4]: 14.71% and 5.24% | Population Healthy Nuclei (%) [4]: 69.75% and 80.1% | Population Hoechst High Intensity Objects (%) [4]: 0% | Population Membrane Permeable-Phenotype (%) [4]: 3.61% and 5.88% | Population Mitochondria Different-Phenotype (%) [4]: 4.22% and 5.23% | Population Mitotic Cells (%) [4]: 83.78% and 64.29% | Population Normal (%) [4]: 100% | Population Pyknosed Nuclei (%) [4]: 15.55% and 14.66% | Population Tubulin-Different-Phenotype (%) [4]: 11.45% and 16.99% | Total Cell Count [4]: 238 and 191 | Population Apoptotic (%) [5]: 8.33% and 10.53% | Population Fragmented Nuclei (%) [5]: 8.8% and 5.49% | Population Healthy Nuclei (%) [5]: 86.4% and 84.07% | Population Hoechst High Intensity Objects (%) [5]: 0% | Population Membrane Permeable-Phenotype (%) [5]: 0.93% and 1.96% | Population Mitochondria Different-Phenotype (%) [5]: 10.19% and 2.61% | Population Mitotic Cells (%) [5]: 91.67% and 89.47% | Population Normal (%) [5]: 100% | Population Pyknosed Nuclei (%) [5]: 4.8% and 10.44% | Total Cell Count [5]: 250 and 182 | Population Apoptotic (%) [6]: 11.76% and 33.33% | Population Fragmented Nuclei (%) [6]: 10.61% and 5.58% | Population Healthy Nuclei (%) [6]: 82.45% and 88.32% | Population Hoechst High Intensity Objects (%) [6]: 0% | Population Membrane Permeable-Phenotype (%) [6]: 0% and 2.3% | Population Mitochondria Different-Phenotype (%) [6]: 9.9% and 4.02% | Population Mitotic Cells (%) [6]: 88.24% and 66.67% | Population Normal (%) [6]: 100% | Population Pyknosed Nuclei (%) [6]: 6.94% and 6.09% | Total Cell Count [6]: 245 and 197
